A short description of data set [1]: Stability in 28% NH3 aq, 55 degC incubated for 8 hrs assessed as compound degradation in to PDE dimer d(TpT) by reversed-phase HPLC method. The data set is classed as physicochemical. Put shortly: (§1)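 Untreated and treated dimers compared by reversed-phase HPLC on a C18 column, eluted with a linear 5–25% acetonitrile gradient over 20 min in 50 mM triethylammonium acetate, pH 7.0.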

Data set [2] in a line: Stability in 28% NH3 aq, incubated for 2 hrs at room temperature assessed as compound degradation by reversed-phase HPLC method. The data set is classed as physicochemical. Put shortly: as §1
Data set [3] in a line: Stability assessed as snake venom phosphodiesterase-mediated compound degradation at 5 nmol incubated for 180 mins by reversed-phase HPLC method. The data set is classed as ADME. The settings on record: serpentes, 3 h. Put shortly: (§2)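 Dimers incubated with snake venom phosphodiesterase or in 10% fetal bovine serum, then reactions analysed by reversed-phase HPLC; peak areas of intact dimer used to give the fraction of intact dimer over time.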

In data set [4] the test system is Serum. As to the kind of experiment: Stability in 10% FBS assessed as compound degradation at 5 nmol incubated for 180 mins by reversed-phase HPLC method. The data set is classed as ADME, cell-free, Bos taurus. The note with it: cattle, 3 h. The method, boiled down: as §2
The subject of data set [5] is A549. Briefly: Permeability in human A549 cells assessed as relative fluorescence intensity at 10 uM incubated for 8 hrs at 37 degC in presence of serum free medium by spectrofluorometry. The data set is classed as ADME, cell-based. The note with it: a549, 8 h. Put shortly:
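A549 cells exposed to TAMRA-labeled oligonucleotides (in 10 mM Tris–HCl, 1 mM EDTA, pH 8) without transfection reagent; after incubation, PBS wash, lysis and lysate fluorescence read on a spectrofluorometer; n = 4.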

The nature of data set [6]: Solubility in water. The data set is classed as physicochemical. The note with it: buffer.

The values below come from ChEMBL document CHEMBL3608243, “Synthesis of novel cationic spermine-conjugated phosphotriester oligonucleotide for improvement of cell membrane permeability” (Bioorg Med Chem Lett, 2015).

SMILES strings stand for the structures.

With `COP(=O)(OC[C@H]1O[C@@H](n2cc(C)c(=O)[nH]c2=O)C[C@@H]1O)O[C@H]1C[C@H](n2cc(C)c(=O)[nH]c2=O)O[C@@H]1CO` (stereo partly drawn), the Stability result in data set [1] and in data set [2] was “Unstable” each time. As to `CCOP(=O)(OC[C@H]1O[C@@H](n2cc(C)c(=O)[nH]c2=O)C[C@@H]1O)O[C@H]1C[C@H](n2cc(C)c(=O)[nH]c2=O)O[C@@H]1CO` (stereo partly drawn), the Stability entry in data set [3], in data set [1], in data set [2] and in data set [4] was “Stable” in each case. `Cc1cn([C@H]2C[C@H](OP(=O)(O)OC[C@H]3O[C@@H](n4cc(C)c(=O)[nH]c4=O)C[C@@H]3O)[C@@H](CO)O2)c(=O)[nH]c1=O`: the Stability entry in data set [3] and in data set [4] was “Unstable” each time. Consider `Cc1cn([C@H]2C[C@H](OP(=O)(O)OC[C@H]3O[C@@H](n4cc(C)c(=O)[nH]c4=O)C[C@@H]3OP(=O)(O)OC[C@H]3O[C@@H](n4cc(C)c(=O)[nH]c4=O)C[C@@H]3OP(=O)(O)OC[C@H]3O[C@@H](n4cc(C)c(=O)[nH]c4=O)C[C@@H]3OP(=O)(O)OC[C@H]3O[C@@H](n4cc(C)c(=O)[nH]c4=O)C[C@@H]3OP(=O)(O)OC[C@H]3O[C@@H](n4cc(C)c(=O)[nH]c4=O)C[C@@H]3OP(=O)(O)OC[C@H]3O[C@@H](n4cc(C)c(=O)[nH]c4=O)C[C@@H]3OP(=O)(O)OC[C@H]3O[C@@H](n4cc(C)c(=O)[nH]c4=O)C[C@@H]3OP(=O)(O)OC[C@H]3O[C@@H](n4cc(C)c(=O)[nH]c4=O)C[C@@H]3OP(=O)(O)OC[C@H]3O[C@@H](n4cc(C)c(=O)[nH]c4=O)C[C@@H]3OP(=O)(O)OCCC(O)COCCCNC(=O)c3ccc(C(=O)O)c(C4=C5C=CC(=[N+](C)C)C=C5OC5C=C(N(C)C)C=CC45)c3)[C@@H](COP(=O)(O)O)O2)c(=O)[nH]c1=O` (stereo partly drawn), for which the Flu intensity in data set [5] is recorded as 1. Same read-out and setting: under `Cc1cn([C@H]2C[C@H](OP(=O)(O)OC[C@H]3O[C@@H](n4cc(C)c(=O)[nH]c4=O)C[C@@H]3OP(=O)(O)OC[C@H]3O[C@@H](n4cc(C)c(=O)[nH]c4=O)C[C@@H]3OP(=O)(O)OC[C@H]3O[C@@H](n4cc(C)c(=O)[nH]c4=O)C[C@@H]3OP(=O)(O)OC[C@H]3O[C@@H](n4cc(C)c(=O)[nH]c4=O)C[C@@H]3OP(=O)(O)OC[C@H]3O[C@@H](n4cc(C)c(=O)[nH]c4=O)C[C@@H]3OP(=O)(O)OC[C@H]3O[C@@H](n4cc(C)c(=O)[nH]c4=O)C[C@@H]3OP(=O)(O)OC[C@H]3O[C@@H](n4cc(C)c(=O)[nH]c4=O)C[C@@H]3OP(=O)(O)OC[C@H]3O[C@@H](n4cc(C)c(=O)[nH]c4=O)C[C@@H]3OP(=O)(O)OC[C@H]3O[C@@H](n4cc(C)c(=O)[nH]c4=O)C[C@@H]3OP(=O)(O)OCCC(O)COCCCNC(=O)c3ccc(C(=O)O)c(C4=C5C=CC(=[N+](C)C)C=C5OC5C=C(N(C)C)C=CC45)c3)[C@@H](COP(=O)(O)OCCCCNCCCNCCCCNCCCNCCCCO)O2)c(=O)[nH]c1=O` (stereo partly drawn) stands 5.45.

For the compound `CCOP(=O)(OC[C@H]1O[C@@H](n2cc(C)c(=O)[nH]c2=O)C[C@@H]1OP(=O)(OCC)OC[C@H]1O[C@@H](n2cc(C)c(=O)[nH]c2=O)C[C@@H]1OP(=O)(OCC)OC[C@H]1O[C@@H](n2cc(C)c(=O)[nH]c2=O)C[C@@H]1OP(=O)(OCC)OC[C@H]1O[C@@H](n2cc(C)c(=O)[nH]c2=O)C[C@@H]1OP(=O)(OCC)OC[C@H]1O[C@@H](n2cc(C)c(=O)[nH]c2=O)C[C@@H]1OP(=O)(OCC)OC[C@H]1O[C@@H](n2cc(C)c(=O)[nH]c2=O)C[C@@H]1OP(=O)(OCC)OC[C@H]1O[C@@H](n2cc(C)c(=O)[nH]c2=O)C[C@@H]1OP(=O)(OCC)OC[C@H]1O[C@@H](n2cc(C)c(=O)[nH]c2=O)C[C@@H]1OP(=O)(OCC)OC[C@H]1O[C@@H](n2cc(C)c(=O)[nH]c2=O)C[C@@H]1OP(=O)(O)OCCC(O)COCCCNC(=O)c1ccc(C(=O)O)c(C2=C3C=CC(=[N+](C)C)C=C3OC3C=C(N(C)C)C=CC23)c1)O[C@H]1C[C@H](n2cc(C)c(=O)[nH]c2=O)O[C@@H]1COP(=O)(O)O` (stereo partly drawn), the Flu intensity in data set [5] came out at 16. For `CCOP(=O)(OC[C@H]1O[C@@H](n2cc(C)c(=O)[nH]c2=O)C[C@@H]1OP(=O)(OCC)OC[C@H]1O[C@@H](n2cc(C)c(=O)[nH]c2=O)C[C@@H]1OP(=O)(OCC)OC[C@H]1O[C@@H](n2cc(C)c(=O)[nH]c2=O)C[C@@H]1OP(=O)(OCC)OC[C@H]1O[C@@H](n2cc(C)c(=O)[nH]c2=O)C[C@@H]1OP(=O)(OCC)OC[C@H]1O[C@@H](n2cc(C)c(=O)[nH]c2=O)C[C@@H]1OP(=O)(OCC)OC[C@H]1O[C@@H](n2cc(C)c(=O)[nH]c2=O)C[C@@H]1OP(=O)(OCC)OC[C@H]1O[C@@H](n2cc(C)c(=O)[nH]c2=O)C[C@@H]1OP(=O)(OCC)OC[C@H]1O[C@@H](n2cc(C)c(=O)[nH]c2=O)C[C@@H]1OP(=O)(OCC)OC[C@H]1O[C@@H](n2cc(C)c(=O)[nH]c2=O)C[C@@H]1OP(=O)(O)OCCC(O)COCCCNC(=O)c1ccc(C(=O)O)c(C2=C3C=CC(=[N+](C)C)C=C3OC3C=C(N(C)C)C=CC23)c1)O[C@H]1C[C@H](n2cc(C)c(=O)[nH]c2=O)O[C@@H]1COP(=O)(O)OCCCCNCCCNCCCCNCCCNCCCCO` (stereo partly drawn), the Flu intensity in data set [5] stood at 33.1. Further, the solubility entry in data set [6] was “soluble”.
